The source made the active and inactive calls. The calls are words filed in the database; no cut-off is given here.
How the values were obtained:
Influenza A virus = assay: Antiviral activity against Influenza virus A/FPV/Bratislava/79(H7N7) infected in human A549 cells assessed as viral replication at 5 uM after 24 hrs by plaque assay relative to control; format: functional
[1] = target: Sigma non-opioid intracellular receptor 1 (Cavia porcellus) (UniProt Q60492); assay: Displacement of [3H]-(+)-pentazocine from sigma-1 receptor in guinea pig brain cortex membranes up to 10 uM after 120 mins by scintillation counting analysis; format: cell membranes; conditions: Cerebral cortex
[2] = Displacement of [3H]-(+)-MK-801 from phencyclidine binding site of NMDA receptor in pig membranes after 150 mins by scintillation counting analysis; format: cell membranes, Sus scrofa
In short: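 Thawed membrane preparation (about 100 µg protein) incubated with test compound at various concentrations and 2 nM [3H]-(+)-MK-801 (22.0 Ci/mmol) in TRIS/EDTA (5 mM/1 mM, pH 7.5), 150 min, rt. Stopped by rapid filtration over presoaked filtermats, five water washes, melted solid scintillator, then counting. Nonspecific binding was taken with unlabeled (+)-MK-801. Radioligand Kd 2.26 nM.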

Rattus norvegicus = organism: Rattus norvegicus; assay: Displacement of [3H]-DTG from sigma-2 receptor in rat liver membranes up to 10 uM after 120 mins by scintillation counting analysis; format: cell membranes; conditions: Membrane
[3] = target: Glutamate NMDA receptor; GRIN1/GRIN2A (Homo sapiens, UniProt Q05586+Q12879); assay: Displacement of [3H]-(+)-MK-801 from phencyclidine binding site of NMDA receptor in human frontal cortex after 22 hrs by scintillation counting analysis; format: tissue-based
Sequence of Glutamate NMDA receptor; GRIN1/GRIN2A (Q12879 whole entry, other chains not shown): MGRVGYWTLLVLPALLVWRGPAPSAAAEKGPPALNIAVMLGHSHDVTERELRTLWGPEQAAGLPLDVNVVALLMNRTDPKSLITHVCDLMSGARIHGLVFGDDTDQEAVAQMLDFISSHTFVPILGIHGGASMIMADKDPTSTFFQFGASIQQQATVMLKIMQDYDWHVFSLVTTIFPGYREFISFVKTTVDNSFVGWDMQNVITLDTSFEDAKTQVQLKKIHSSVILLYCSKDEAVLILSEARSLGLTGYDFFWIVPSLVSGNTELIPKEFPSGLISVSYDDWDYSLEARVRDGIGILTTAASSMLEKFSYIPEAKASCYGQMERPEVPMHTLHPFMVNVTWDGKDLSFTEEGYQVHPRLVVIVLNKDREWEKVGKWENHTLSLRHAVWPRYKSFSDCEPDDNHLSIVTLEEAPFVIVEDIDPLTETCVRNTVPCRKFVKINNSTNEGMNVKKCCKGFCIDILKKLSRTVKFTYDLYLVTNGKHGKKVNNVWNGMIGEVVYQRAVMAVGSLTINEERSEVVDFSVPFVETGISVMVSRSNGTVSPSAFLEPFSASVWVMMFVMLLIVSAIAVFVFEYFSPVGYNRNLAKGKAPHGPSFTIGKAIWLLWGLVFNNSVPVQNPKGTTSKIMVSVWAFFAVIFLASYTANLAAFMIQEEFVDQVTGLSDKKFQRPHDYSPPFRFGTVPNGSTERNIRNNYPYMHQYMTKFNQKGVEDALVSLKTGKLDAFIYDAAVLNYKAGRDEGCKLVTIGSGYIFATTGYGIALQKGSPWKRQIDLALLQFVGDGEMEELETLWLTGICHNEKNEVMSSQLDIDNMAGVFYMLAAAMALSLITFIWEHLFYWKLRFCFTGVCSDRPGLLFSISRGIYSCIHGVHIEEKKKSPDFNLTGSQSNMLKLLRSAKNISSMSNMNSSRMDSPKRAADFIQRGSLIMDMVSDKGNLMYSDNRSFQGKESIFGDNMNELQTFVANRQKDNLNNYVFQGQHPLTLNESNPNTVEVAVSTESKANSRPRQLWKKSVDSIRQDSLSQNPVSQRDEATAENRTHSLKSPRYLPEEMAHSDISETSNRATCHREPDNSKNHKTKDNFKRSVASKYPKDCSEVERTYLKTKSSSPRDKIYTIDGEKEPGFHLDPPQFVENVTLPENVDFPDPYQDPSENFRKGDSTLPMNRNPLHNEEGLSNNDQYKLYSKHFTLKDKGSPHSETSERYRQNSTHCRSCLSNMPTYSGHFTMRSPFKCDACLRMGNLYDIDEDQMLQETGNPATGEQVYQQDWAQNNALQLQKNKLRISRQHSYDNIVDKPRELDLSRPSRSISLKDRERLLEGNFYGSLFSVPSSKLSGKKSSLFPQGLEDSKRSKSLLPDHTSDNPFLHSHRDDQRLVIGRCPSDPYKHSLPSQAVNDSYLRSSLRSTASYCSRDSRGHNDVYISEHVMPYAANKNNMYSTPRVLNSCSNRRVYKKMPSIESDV

Sequence of Sigma non-opioid intracellular receptor 1 (Cavia porcellus) (Q60492 whole entry): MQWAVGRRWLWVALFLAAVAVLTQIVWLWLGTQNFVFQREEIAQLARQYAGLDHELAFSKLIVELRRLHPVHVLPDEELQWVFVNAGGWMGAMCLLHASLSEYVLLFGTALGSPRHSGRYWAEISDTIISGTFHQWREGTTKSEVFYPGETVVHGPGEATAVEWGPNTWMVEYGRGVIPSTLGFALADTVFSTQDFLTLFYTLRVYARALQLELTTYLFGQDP

| SMILES | Activity (Influenza A virus) | inhibition [1] | Ki [2] | inhibition (Rattus norvegicus) | Ki [3] |
| --- | --- | --- | --- | --- | --- |
| N[C@@H]1C[C@@]23CCCC[C@@]2(CCC3)C1 | 97% | inactive | 16 µM | inactive |  |
| N[C@H]1C[C@@]23CCCC[C@@]2(CCC3)C1 | 116% | inactive | 11 µM | inactive |  |
| CC12CC3CC(C)(C1)CC(N)(C3)C2 [MEMANTINE] |  |  | 9.74 µM |  |  |
| C[C@]12N[C@H](Cc3ccccc31)c1ccccc12 [DIZOCILPINE] |  |  | 0.003 µM |  |  |
| NC12CC3CC(CC(C3)C1)C2 [AMANTADINE] | 3.9% |  | 11 µM |  | 10 µM |
| NC1CC23CCCCC2(CCC3)C1 (mixture of isomers) | 65% |  | 10.5 µM |  |  |
